An excerpt weighted towards active compounds, which were near 1.5% of everything screened.
SIRT5 inh: blocks human SIRT5 desuccinylation of peptide | 1.1% of 330,000 active | inhibition, % at 15 µM | Q9NXA8 | Purified SirT5, succinyl-peptide AMC, trypsin-coupled fluorescence; in the data active means inhibition above about 15%
CRFR2-BP antag: blocks CRF-induced signaling of the CRF-BP/CRF-R2 complex; HEK293 CRF-R2/CRF-BP, CRF-induced calcium fluorescence; inhibition, % at 11.8 µM; 0.59% of 350,000 active; AID 588475;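 active means inhibition of the ligand-induced calcium signal above about 50% at the single tested concentration, limit read from the data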
PKA-R2B activ: activates the human PKA-R2B holoenzyme complex. activation, % at 11.4 µM. AID 504700. 0.079% of 340,000 active. PKA-R2B holoenzyme dissociation, Cy5-IP20 fluorescence polarization; R2B truncated from residue 108, S112A mutant; 0% DMSO only, 100% 113 µM cGMP;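 active means activation above a cutoff set at the mean over all compounds plus 3 SD, cut at about 18% in these data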;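 further: higher means more holoenzyme dissociation and a rise in polarization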
Target sequence (P31323 whole entry, looked up, other chains not shown, the tested form may be a part): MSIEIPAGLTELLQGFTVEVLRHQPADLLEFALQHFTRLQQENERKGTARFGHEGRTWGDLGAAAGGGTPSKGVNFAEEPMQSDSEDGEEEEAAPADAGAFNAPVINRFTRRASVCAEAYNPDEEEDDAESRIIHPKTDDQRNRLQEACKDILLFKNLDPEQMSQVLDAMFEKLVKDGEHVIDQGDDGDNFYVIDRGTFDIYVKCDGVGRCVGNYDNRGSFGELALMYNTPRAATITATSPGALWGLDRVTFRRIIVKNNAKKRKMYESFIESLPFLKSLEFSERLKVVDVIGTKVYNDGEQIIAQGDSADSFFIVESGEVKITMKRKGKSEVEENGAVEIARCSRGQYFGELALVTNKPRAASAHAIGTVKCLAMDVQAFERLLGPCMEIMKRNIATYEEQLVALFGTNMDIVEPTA
S100A4 MyoIIA: S100A4-myosin IIA interaction inhibition; P26447; S100A4/TAMRA-MyoIIA peptide fluorescence polarization; inhibition, % at 10.7 µM; 0.14% of 360,000 active;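 active means mean inhibition of at least 70% across replicates, with every replicate also reaching that level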
Target sequence (P26447 whole entry, looked up): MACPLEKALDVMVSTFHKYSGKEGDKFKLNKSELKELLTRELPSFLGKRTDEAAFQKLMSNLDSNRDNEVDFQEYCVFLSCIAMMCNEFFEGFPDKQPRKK
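Test system: S100A4 monomer protein. Medium: HEPES buffer with Ca2+, pH 7.2. Reagent: fluorescent myosin IIA peptide, 5 nM. Compound dosing: single-point compound testing. Timing: 5 min between mix addition and reading. Benchmarks: DMSO neutral and TFP positive wells.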
PKA-R1A activ: PKA-R1A complex activation; P00514+P68181; PKA-R1A dissociation, Cy5-IP20 fluorescence polarization; scaled: DMSO 0%, 113 µM cGMP 100%; activation, % at 11.4 µM; 0.083% of 340,000 active; AID 504707;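 active means percent activation above the mean of all tested compounds plus 3 SD, cut at about 19% in these data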;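 further: higher means more PKAc released from R1A so a rise in polarization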
The depositor's hits bear a star; / = no result given; + = active, no number.

SMILES	SIRT5 inh	CRFR2-BP antag	PKA-R2B activ	S100A4 MyoIIA	PKA-R1A activ
Cc1ccc(-n2[nH]c(C)c(/C=N/Nc3ccc([N+](=O)[O-])cc3[N+](=O)[O-])c2=O)cc1C	/	85*	-3	/	-17
CCn1c(SCC(=O)Nc2ccc(NC(C)=O)cc2)nnc1C1CC1	/	-17	-11	/	2
Cc1ccc(S(=O)(=O)N(C)C[C@H]2OCCCC[C@H](C)Oc3ccc(NC(=O)Cc4ccccc4)cc3C(=O)N([C@H](C)CO)C[C@@H]2C)cc1	11	/	/	-1	/
C[C@H](CO)N1C[C@H](C)[C@H](CN(C)Cc2ccccc2F)Oc2cc(C#CC3CC3)ccc2S1(=O)=O	43*	/	/	4	/
O=C(C[C@@H]1C[C@H]2c3cc(NC(=O)CC4CC4)ccc3O[C@H]2[C@@H](CO)O1)NCCc1ccccc1	-8	/	/	-11	/
COc1ccc(CN(C)C[C@H]2Oc3c(NC(=O)Nc4ccc(F)cc4)cccc3C(=O)N([C@@H](C)CO)C[C@@H]2C)cc1	30*	/	/	-2	/
O=C(Nc1ccc2c(c1)OCO2)N[C@H]1CC[C@H](CCNC(=O)C2CCCC2)O[C@H]1CO	1	/	/	-20	/
CCCC#Cc1ccc2c(c1)O[C@@H](CN(C)Cc1ccccc1)[C@@H](C)CN([C@H](C)CO)S2(=O)=O	-2	/	/	-2	/
O=C(c1ccc(F)cc1)N1CCOCC1	22*	12	10	-3	0
Cc1ccc(CN2CCSc3ccc(C(=O)N4CCN(c5ncccn5)CC4)cc32)cc1	/	62*	-6	/	-1
CC(=O)N1CCN(c2ccccc2NC(=O)c2ccc(Br)o2)CC1	27*	6	3	0	-13
Cc1ccc(S(=O)(=O)N2[C@@H](c3ccc(Br)cc3)C(C(=O)O)=CC[C@H]2c2ccc(C(C)C)cc2)cc1	15*	41	0	1	-5
Cc1ccc(S(=O)(=O)Nc2ccc3c(c2)C(=O)N([C@@H](C)CO)C[C@@H](C)[C@H](CN(C)S(=O)(=O)c2ccc(F)cc2)OCCCC[C@@H](C)O3)cc1	18*	/	/	-8	/
CC(=O)Nc1ccc(N2C(=O)CSC2c2ccc([N+](=O)[O-])cc2)cc1 (stereo not drawn)	27*	3	-2	-10	-9
COCC#Cc1ccc2c(c1)O[C@H](CN(C)Cc1ccccc1F)[C@@H](C)CN([C@H](C)CO)S2(=O)=O	8	/	/	1	/
COc1cc(Cl)c(C)cc1NC(=O)CSc1nnc(CCC(=O)O)c(=O)[nH]1	22*	6	-13	-2	2
O=C(OCc1cc(=O)n2ccsc2n1)C1(c2ccccc2)CC1	1	71*	-6	-4	-11
CN(CCC#N)C(=O)COC(=O)C1c2ccccc2Oc2ccccc21	-1	0	-2	-1	-19
C[C@@H]1CN([C@H](C)CO)C(=O)c2cc(NC(=O)C3CC3)ccc2O[C@@H]1CN(C)C(=O)Nc1ccc2c(c1)OCO2	3	/	/	103*	/
Cc1nn(CC(=O)N(C)C)c(=O)c2ccccc12	19*	5	-9	-1	7
COc1ccc(S(=O)(=O)Nc2ccc3c(c2)C(=O)N([C@H](C)CO)C[C@@H](C)[C@@H](CN(C)Cc2ccc(Oc4ccccc4)cc2)O3)cc1	30*	/	/	-8	/
Cc1c(-c2ccc(Cl)cc2)[n+](=O)c(-c2ccccc2)cn1[O-]	-3	111*	/	9	/
CSc1ccccc1OCc1cc(C(=O)NCCn2nc(C)cc2C)no1	-9	14	-10	0	0
COc1ccc(S(=O)(=O)Nc2ccc3c(c2)CC(=O)N([C@@H](C)CO)C[C@H](C)[C@@H](CN(C)Cc2ccc(C(F)(F)F)cc2)O3)cc1	16*	/	/	11	/
Clc1ccc(-c2csc(N3CCOCC3)n2)cc1	0	77*	-4	-10	3
SMILES	SIRT5 inh	CRFR2-BP antag	PKA-R2B activ	S100A4 MyoIIA	PKA-R1A activ
CS(=O)(=O)c1ccccc1C(=O)Nc1ccccc1Cc1ccccc1	-4	7	1	-1	-8
CCCNC(=O)Nc1ccc2c(c1)OC[C@H](C)N(S(C)(=O)=O)C[C@@H](C)[C@@H](OC)CN(C)C2=O	15*	/	/	-31	/
COc1ccccc1S(=O)(=O)N[C@@H]1CC[C@@H](CCNC(=O)C2CC2)O[C@H]1CO	0	/	/	-6	/
C[C@@H](O)C#Cc1ccc([C@H]2[C@H]3CN(C(=O)c4ccncc4)CCCCN3[C@H]2CO)cc1	14	/	/	-9	/
COC(=O)c1ccc(Sc2ccc(Cl)cc2)c(N)c1	/	73*	-6	/	-5
Cc1nc(-c2ccccc2)sc1-c1n[nH]c(=S)n1C	/	5	7	/	3
Cc1ccc(CN2CCN(Cc3cnn(-c4ccc(Cl)cc4)c3)CC2CCO)o1 (stereo not drawn)	26*	3	3	-28	-14
O=C(C[C@@H]1CC[C@H](NC(=O)NC2CCCC2)[C@@H](CO)O1)NCc1ccc(F)cc1	2	/	/	6	/
Cc1ccc(C)c(NC(=O)C(=O)NCCCN2CCOCC2)c1	-8	1	5	29	-7
C[C@@H]1CN([C@H](C)CO)C(=O)c2cccc(NC(=O)C3CC3)c2O[C@H]1CN(C)S(=O)(=O)c1ccc(F)cc1	0	/	/	3	/
C/C(CC(=O)Nc1cc(Cl)ccc1C)=N\NC(=O)C(=O)N1CCCC1	28*	-6	12	2	4
Cc1ccccc1-c1ccccc1[C@H]1[C@@H](C#N)N(C(=O)c2ccccc2)[C@@H]1CO	26*	/	/	11	/
CC(C)(C)OC(=O)C[C@H]1C/C=C\C[C@H](CC(=O)N[C@H](CO)Cc2ccccc2)C(=O)N[C@H](Cc2ccccc2)COC1=O	0	8	5	108*	-8
COc1ccc(NC(=O)Nc2ccc3c(c2)C(=O)N([C@H](C)CO)C[C@H](C)[C@H](CN(C)S(=O)(=O)c2ccc(F)cc2)OCCCC[C@@H](C)O3)cc1	1	/	/	-18	/
COc1ccc(-c2cc(C)no2)cc1S(=O)(=O)N1CCN(C(=O)c2ccco2)CC1	6	75*	-3	-2	-4

Compound activity: PubChem BioAssay, several laboratories
